# Screening results: PubChem, several laboratories
# SDO1 yeast rescue – growth rescue of sdo1-depleted yeast, primary screen, S. cerevisiae, bone marrow failure model | hit rate 0.21% among 140,000 | z-score at 10 µM | S. cerevisiae sdo1-depleted JHY4D growth rescue, OD600 30 h; hits give high values; pdr5 snq2 efflux-pump mutant strain;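 active means z-score above 3 at both the 24 hr and the 30 hr optical density reads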;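 further: z-score against mean and SD of all compound wells on the same plate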
# Yeast life ext – compounds extending yeast replicative lifespan, primary screen, S. cerevisiae, OD615. S. cerevisiae growth with nicotinamide; deaD strain in restrictive glucose medium. inhibition of the nicotinamide effect, % at 10 µM. hit rate 0.68% among 130,000. AID 775, 2007;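 active means inhibition above a set limit, placed 3 SD over the median of all compounds, cut at about 26% in these data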;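 further: 0% = nicotinamide-treated wells and 100% = cells grown without nicotinamide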
#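 Test system – modified budding yeast, DeaD strain · Compound – single dose 10 µM compound, 0.25% DMSO · Times – culture preincubation 4 h, compound exposure 48 h, both 30 °C · Detection – optical density (absorbance) at 615 nm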
# sEH inhibitor – soluble epoxide hydrolase inhibitors, primary screen, biochemical, human sEH | hit rate 0.34% among 91,000 | recombinant human sEH enzymatic activity assay | inhibition, % at 2 µM; in the data active means inhibition above about 80%
# Target sequence (P34913 whole entry, looked up): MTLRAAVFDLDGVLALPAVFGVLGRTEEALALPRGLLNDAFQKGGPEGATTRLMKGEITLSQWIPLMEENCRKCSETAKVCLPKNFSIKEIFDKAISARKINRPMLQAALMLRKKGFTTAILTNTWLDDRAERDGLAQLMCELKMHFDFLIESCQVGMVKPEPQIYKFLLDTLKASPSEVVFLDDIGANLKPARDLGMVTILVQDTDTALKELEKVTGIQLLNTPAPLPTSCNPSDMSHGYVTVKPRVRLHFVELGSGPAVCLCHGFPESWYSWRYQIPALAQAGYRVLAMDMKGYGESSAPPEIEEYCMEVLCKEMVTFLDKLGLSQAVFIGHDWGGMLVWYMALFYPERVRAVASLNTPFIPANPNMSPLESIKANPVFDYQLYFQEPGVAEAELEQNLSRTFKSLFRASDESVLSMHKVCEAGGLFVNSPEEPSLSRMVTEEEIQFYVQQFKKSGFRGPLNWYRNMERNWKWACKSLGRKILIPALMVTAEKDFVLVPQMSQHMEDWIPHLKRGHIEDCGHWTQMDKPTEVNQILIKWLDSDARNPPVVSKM
# Measles CPE – compounds protecting cells from measles virus cytopathic effect, primary screen, measles RdRp inhibitor project, single point, MLSMR library, absorbance; Measles virus-infected cells, CPE protection; protection (pct of control), % at 4 µM; hit rate 1.5% among 140,000; AID 841, 2007; in the data active means protection mostly above about 24%, no sharp cut-off; inactive means mostly below about 26%
# sEH activator – soluble epoxide hydrolase activators, primary screen, biochemical, human sEH; Bifunctional epoxide hydrolase 2 (Homo sapiens), P34913; purified human sEH enzymatic activity, activator screen; activation, % at 2 µM; hit rate 0.04% among 91,000; in the data active means activation above about 37%
# Yeast growth inh – growth inhibitors of yeast BB579 in restrictive medium, primary screen, yeast lifespan-shortening project, S. cerevisiae; OD615, 48 h; inhibition, % at 10 µM; hit rate 0.51% among 140,000; AID 804, 2007;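 active means inhibition above a set limit, 3 SD over the mean compound inhibition, cut at about 44% in these data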
#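 System: Saccharomyces cerevisiae DeaD strain BB579, replicative lifespan model yeast | Buffer or medium: Restrictive glucose-based CSMM-D medium | Times: 4 h preincubation and 48 h exposure at 30 °C | Detection: OD615 turbidity measurement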
# Numbers without * were called inactive; . = no result given. Rows were chosen to be rich in hits. Some 3% of all compounds tested hit in one or more screens of this group.
SMILES,SDO1 yeast rescue,Yeast life ext,sEH inhibitor,Measles CPE,sEH activator,Yeast growth inh
CCCCC(c1nnnn1Cc1ccco1)N1CCN(C(=O)c2ccco2)CC1 (stereo not drawn),-0.25,-11,-14,39,14,-24
CCOc1ccccc1NC(=S)NNS(=O)(=O)c1c(C)cc(C)cc1C,-0.73,-3,.,10,.,10
CC1=CC(C)C2COC(c3ccc[n+](C)c3)C1C2C (stereo not drawn),0.34,3,.,58*,.,-1
O=C(c1ccc(Cl)cc1Cl)C1(n2cncn2)Oc2ccccc2C1O (stereo not drawn),-2.8,3,.,2,.,-23
CCn1c(C(=O)N2CCC(C(=O)NCCCSC3CCCCC3)CC2)cc2sccc21,-2.6,-9,96*,5,-96,-62
CCOC(=O)c1ccc(NC(=O)Cn2cccc2)cc1,-0.47,-11,4,2,-3,-33
Cc1nc(Nc2ccc(Cl)cc2Cl)sc1C(=O)Nc1ccccc1,-1.6,-5,.,10,.,-30
CC1(C)CC(=O)C(C=NCCN2CCNC2=O)=C(O)C1,1.1,3,.,35*,.,-33
CCC(CO)NCc1cc(OC)c(OCC(=O)NCCc2ccccc2)cc1Br (stereo not drawn),-0.35,-1,.,6,.,-40
Cc1ccc(N2C(=O)CC(NNc3nc4ccccc4s3)C2=O)cc1 (stereo not drawn),-0.03,9,.,48*,.,-29
Cc1ccc(-c2csc(NC(=O)c3cccc(S(=O)(=O)N4CCN(C)CC4)c3)n2)cc1,-1.8,-15,.,6,.,-22
CCOC(=O)C(=Cc1cc(=O)c(OC)co1)C(=O)OCC,-1.1,35*,.,0,.,-16
COC(=O)[C@H](C)NC(=O)NC1CCN(Cc2ccccc2)CC1,-0.19,-4,6,3,-7,-50
O=C(O)c1cccc(N/N=C/c2cc(Br)cc(Br)c2O)c1,-0.27,2,.,9,.,-41
CCCCC(CC)CNC(=O)C1CCCN(S(=O)(=O)c2cnc[nH]2)C1 (stereo not drawn),1.1,-2,83*,10,-83,-31
COC(=O)N/N=C/c1c(C)c(C(=O)c2ccc(F)cc2)n2ccccc12,-1.6,-2,.,24,.,-30
CCOc1cc(C#N)c(NC(=O)c2cccnc2Cl)cc1OCC,0.98,-9,10,8,-11,-41
COC(=O)C1=C(C(=O)OC)C(c2cc(Br)ccc2O)c2sc(=O)[nH]c2S1 (stereo not drawn),-0.8,61*,.,11,.,-16
CC(C)Cc1cc(C(=O)O)n[nH]1,0.27,-6,-18,19*,18,-17
O=C1/C(=N/n2cnnc2)c2ccccc2N1Cc1ccccc1,-0.02,39*,-9,4,9,-42
CC1CC2=C(C(=O)O1)C(c1ccc(Cl)cc1)Nc1ccccc1N2 (stereo not drawn),1.7,2,.,7,.,-35
O=C(CCC(=O)OCC(=O)c1ccc(Br)cc1)Nc1ccc(Br)c2cccnc12,0.36,-2,-3,3,6,-24
CC(C)OCCCNC(=O)CCSc1ccc(Cl)cc1,0.57,-13,15,11,-15,-1
Cc1cc(C(C)(C)C)cc(S(=O)(=O)Nc2ccc(O)c(C(=O)O)c2)c1C,0.37,-4,27,36*,-26,-14
Cn1c(Cl)c(/C=N/OC(=O)c2cccc(Cl)c2)c2ccccc21,-2,-5,-8,12,6,-9
SMILES,SDO1 yeast rescue,Yeast life ext,sEH inhibitor,Measles CPE,sEH activator,Yeast growth inh
Nc1ccc(C(=O)OCC(=O)Nc2ccc([N+](=O)[O-])cc2C(F)(F)F)cc1,0.64,-5,.,2,.,-1
N#Cc1ccccc1OCC(=O)NC(N)=O,0.34,-10,-6,21,4,11
Cc1ccc(C(=O)Nc2ccccc2SCC2CSc3nc4ccccc4c(=O)n32)cc1 (stereo not drawn),0.43,-19,1,63*,-3,-18
O=C(NCCCN1CCOCC1)c1ccc(Sc2cccc(Cl)c2)c([N+](=O)[O-])c1,-0.19,-2,.,9,.,15
CC(C)Cc1c(O)nc(SCCN2CCOCC2)[nH]c1=O,0.54,-3,-15,72*,13,-3
Cc1ccc(NC(=O)C2CCCN(S(=O)(=O)c3cnc[nH]3)C2)c(Br)c1 (stereo not drawn),0.78,-12,-1,29*,1,-50
CC(=O)c1sc2nc(-c3ccc(C)cc3)c3c(c2c1N)CCCC3,-0.9,-1,.,21,.,-29
CC(C)(C)NC(=O)c1ccc(Sc2ccccc2)c([N+](=O)[O-])c1,2.2,-28,-3,21,5,21
COc1ccc(OC)c(Nc2nc3nonc3nc2N2CCCCC2)c1,-0.4,-11,0,17,3,-17
CN(C)c1ccc(/C=N/c2cc(-c3ccccc3)nn2-c2ccccc2)cc1,0.12,-13,4,13,-2,-30
CC(C)(C)NC(=O)c1ccc2nccnc2c1,0.57,-16,6,52*,-5,-36
O=C(Cc1c2ccccc2nc2ccccc12)c1ccccc1,-0.73,4,.,20*,.,-31
CCc1ccc(C(=O)Cn2ncc(Cl)c(Cl)c2=O)cc1,-1.4,-2,1,2,-2,-20
Cc1csc(NC(=O)c2ccc3c(=O)n4c(nc3c2)CCCCC4)n1,0.01,4,.,8,.,-19
N#CCCN1CCN(S(=O)(=O)c2ccc(S(=O)(=O)N3CCOCC3)cc2)CC1,0.1,-12,.,28*,.,20
Cc1ccc(C2CC(c3ccc(Cl)cc3)=NNC2=O)cc1 (stereo not drawn),0.07,-1,15,49*,-15,-53
CC(C)OC(=O)c1c(F)c(F)c(N2CCOCC2)c(F)c1F,-0.09,44*,.,4,.,-6
Cc1cc2nc(-c3ccc(SCC(=O)N4CCN(C(=O)c5ccco5)CC4)nc3)[nH]c2cc1C,-0.21,-9,81*,2,-81,-32
O=Cc1cc([N+](=O)[O-])ccc1N1CCOCC1,0.46,6,.,33*,.,-2
COC(=O)c1c(NC(=O)Cc2cccs2)sc(C(=O)N2CCCCC2)c1C,-0.46,29*,17,5,-14,-36
Cc1ccc(C(=O)NC(C)c2ccccc2)o1 (stereo not drawn),-0.31,.,37,34*,-33,-32
CCC(=O)Nc1nc(C)c(-c2csc(Nc3ccc(S(=O)(=O)Nc4cc(C)on4)cc3)n2)s1,1.4,-19,0,15,0,-19
Cc1onc(-c2ccccc2)c1-c1n[nH]c(=S)n1-c1ccccc1,.,.,-7,.,8,.
COc1cccc(-n2c(SCc3cc(=O)oc4cc(O)c(O)cc34)nc3ccccc3c2=O)c1,-0.87,0,.,6,.,-21
